Assay results as given in ChEMBL document CHEMBL3297739 (J Med Chem, 2014).

Legend:
[1] = Cytotoxicity against human SH-SY5Y cells assessed as LDH release after 48 hrs (reference value: 0%); type: cell-based
Method in brief: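 SH-SY5Y neuroblastoma cells were grown in serum for 5 days, then exposed to inhibitor (1–500 nM range). LDH activity in the medium was measured with a commercial kit. Values are % activity relative to untreated cells, which were set to 0%.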

[2] = target: T1, Farnesyl pyrophosphate synthase (Homo sapiens) (UniProt P14324); test: Allosteric inhibition of human recombinant FPPS using GPP and [3H]IPP as substrate at 20 uM incubated with enzyme for 10 mins prior to substrate addition by liquid scintillation counting analysis
T1 sequence (whole entry): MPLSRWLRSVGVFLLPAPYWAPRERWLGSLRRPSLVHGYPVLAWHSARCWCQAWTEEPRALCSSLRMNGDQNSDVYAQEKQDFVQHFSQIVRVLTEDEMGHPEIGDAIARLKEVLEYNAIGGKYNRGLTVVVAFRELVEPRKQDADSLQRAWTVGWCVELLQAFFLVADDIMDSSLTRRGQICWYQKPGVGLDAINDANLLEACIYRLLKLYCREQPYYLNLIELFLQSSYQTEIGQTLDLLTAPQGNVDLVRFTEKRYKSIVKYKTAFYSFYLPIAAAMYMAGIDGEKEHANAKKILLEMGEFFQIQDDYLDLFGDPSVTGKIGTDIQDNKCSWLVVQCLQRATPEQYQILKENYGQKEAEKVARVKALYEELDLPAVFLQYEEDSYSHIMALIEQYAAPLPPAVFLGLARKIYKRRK

[3] = target: T2, Farnesyl pyrophosphate synthase (Homo sapiens, UniProt P14324); test: Allosteric inhibition of human recombinant FPPS using GPP and [3H]IPP as substrate incubated with enzyme for 10 mins prior to substrate addition by liquid scintillation counting analysis
T2 sequence (P14324 whole entry): T1 sequence (whole entry)

[4] = target: T2, Farnesyl pyrophosphate synthase; test: Binding affinity to human FPPS by […] in absence of Mg2+ ions
Method in brief: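 ITC at 30 °C. One 1 μL ligand injection was followed by 18 injections of 2 μL. Heats of dilution from control titrations were subtracted.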

[5] = Dissociation constant, pKa of P(O)O-OH group of compound; type: physicochemical

Row | Structure (SMILES) | Activity [1] | IC50 [3] | further results
1 | O=P(O)(O)C(O)(Cc1cccnc1)P(=O)(O)O [RISEDRONIC ACID] | 60% |  | 
2 | O.O=P(O)(O)C(O)(Cn1ccnc1)P(=O)(O)O [ZOLEDRONIC ACID] | 60% |  | 
3 | O=C(O)Cn1c(C(=O)O)cc2ccc3ccccc3c21 | 3% |  | 
4 | Cc1ccc(-c2cc3c(NCCP(=O)(O)O)ncnc3s2)cc1 |  | > 20 µM | inhibition [2]: 40%
5 | Cc1ccc(-c2cc3c(NC(c4ccccc4)P(=O)(O)O)ncnc3s2)cc1Cl (centres undefined) | -7% | 1.2 µM | 
6 | O=P(O)(O)C(Nc1cncc(-c2ccc(OC3CC3)cc2)c1)P(=O)(O)O | 0% |  | 
7 | O=P(O)(O)C(Cc1cccnc1)P(=O)(O)O |  | 0.033 µM | 
8 | O=P(O)(O)CCc1cccnc1 |  | > 800 µM | 
9 | Cc1ccc(-c2cc3c(NCC(=O)O)ncnc3s2)cc1 |  | > 20 µM | inhibition [2]: 27%
10 | Cc1ccc(-c2cc3c(NC(P(=O)(O)O)P(=O)(O)O)ncnc3s2)cc1 |  |  | Kd [4]: 56 µM
11 | Cc1ccc(-c2cc3c(NCP(=O)(O)O)ncnc3s2)cc1Cl |  | 3.3 µM | 
12 | Cc1ccc(-c2cc3c(CCP(=O)(O)O)ncnc3s2)cc1 |  | 26 µM | pKa [5]: 7.7
13 | O=P(O)(O)C(Nc1ncnc2sc(-c3ccc(OC4CC4)cc3)cc12)P(=O)(O)O | -1% |  | 
14 | Cc1ccc(-c2cc3c(NCP(=O)(O)O)ncnc3s2)cc1 |  |  | Kd [4]: 9.2 µM; pKa [5]: 6.8
